This note sets out measurements from ChEMBL document CHEMBL1121489, “6-(Substituted-amino)-4H-s-triazolo[4,3-a][1,4]benzodiazepines and 4-(substituted-amino)-6H-s-triazolo[4,3-a][1,4]benzodiazepines with potential antianxiety activity” (1980).

Type in all cases: functional
For experiment [1], the species on record is Mus musculus. Kind of experiment: Effect on antagonism of nicotine-induced tonic-extensor convulsions (TE) in Carworth farms male albino mice. The procedure, abridged:
(§1)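 Male albino CF-1 mice (18–22 g). Compounds were dissolved or suspended in 0.25% aqueous methylcellulose and given ip to groups of four or six mice per dose, at multiple dose levels spaced 0.3 log apart. ED50 values were calculated by the Spearman–Karber method.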

For experiment [2], the species on record is Mus musculus. Description: Effect on loss of traction (Tr) in Carworth farms male albino mice. The gist of the method: as §1
The species entered for experiment [3] is Mus musculus. Kind of experiment: Effect on prolongation of hypoxic survival time (HS) in Carworth farms male albino mice. The gist of the method:
as §1

The species entered for experiment [4] is Mus musculus. Kind of experiment: Effect on potentiation of gamma-butyrolactone-induced sleep (gamma-B) in Carworth farms male albino mice. The procedure, abridged: as §1
The species entered for experiment [5] is Mus musculus. Kind of experiment: Effect on antagonism of nicotine-induced tonic-extensor convulsions (TE) in Carworth farms male albino mice. The gist of the method:
as §1

The species named for experiment [6] is Mus musculus. Description: Effect on pentylenetetrazole-induced clonic convulsions (P) in Carworth farms male albino mice. The procedure, abridged:
as §1

For experiment [7], the species on record is Mus musculus. Kind of experiment: Effect on bicuculline-induced tonic-extensor convulsions (B) in Carworth farms male albino mice. The procedure, abridged:
as §1

For experiment [8], the species on record is Mus musculus. Description: Effect on antagonism of nicotine-induced death (D) in Carworth farms male albino mice. The procedure, abridged:
as §1

For experiment [9], the species on record is Mus musculus. Description: Effect on bicuculline-induced tonic-extensor convulsions (B) in Carworth farms male albino mice. The gist of the method:
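CF-1 male albino mice, 18–22 g. Unless otherwise indicated, compounds were dissolved or suspended in 0.25% aqueous methylcellulose and given ip to groups of 4 or 6 mice per dose. Several dose levels were spaced at 0.3 log intervals. ED50 was calculated by the Spearman–Karber method.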

A value given as a limit tells only on which side of the number the result lay.

Take `Cc1nnc2n1-c1ccc(Cl)cc1CN=C2N1CCCCC1`: the ED50 in experiment [1] and in experiment [2] was above 100 mg/kg in each case.

Consider `Cc1nnc2n1-c1ccc(Cl)cc1C(N1CCCC1)=NC2`, for which the ED50 in experiment [3] was above 50 mg/kg; in experiment [4], 7.4 mg/kg; in experiment [5], 18 mg/kg; in experiment [6], above 50 mg/kg; in [7], above 50 mg/kg; in experiment [8] it was 18 mg/kg. Also, the ED50 in experiment [2] was above 100 mg/kg.

As to `Cc1nnc2n1-c1ccc(Cl)cc1C(N1CCCCCC1)=NC2`, the ED50 in experiment [5], in experiment [8] and in [2] was above 100 mg/kg in each case.

Take `Cc1nnc2n1-c1ccc(Cl)cc1C(N1CCN(C)CC1)=NC2`: the ED50 in experiment [5], in experiment [8] and in [2] was above 100 mg/kg in each case.

For the molecule `Cc1nnc2n1-c1ccc(Cl)cc1C(N1CCN(c3ccccc3)CC1)=NC2`, the ED50 in experiment [5], in experiment [8] and in experiment [2] was above 100 mg/kg each time.

Take `Cc1nnc2n1-c1ccc(Cl)cc1CN=C2N1CCCC1`: the ED50 in [4], in experiment [5], in experiment [9] and in experiment [2] was above 6 mg/kg each time.

On to `CCCCCCNC1=NCc2nnc(C)n2-c2ccc(Cl)cc21`, for which the ED50 in experiment [5], in [8] and in experiment [2] was above 100 mg/kg in each case.

For the molecule `Cc1nnc2n1-c1ccc(Cl)cc1C(N1CCCCC1)=NC2`, the ED50 in [3] was found to be 0.3 mg/kg; in experiment [4], 0.9 mg/kg; in [5] it was 0.4 mg/kg; in experiment [6] it was 1.1 mg/kg; in [7], 0.7 mg/kg; in experiment [8] it was 0.4 mg/kg. Besides, in [2], the ED50 was found to be 0.3 mg/kg.

`Cc1nnc2n1-c1ccc(Cl)cc1CN=C2N1CCOCC1`: the 50% effective dose (ED50) in experiment [4] is above 50 mg/kg; in experiment [5], above 100 mg/kg; in experiment [6] it was 40 mg/kg; in [7], above 50 mg/kg; in experiment [2] it was above 100 mg/kg.

Consider `Cc1nnc2n1-c1ccc(Cl)cc1CN=C2N1CCN(C)CC1`, for which the ED50 in experiment [3] is 40 mg/kg; in experiment [4] it was 40 mg/kg; in experiment [5] it was above 100 mg/kg; in experiment [6], above 50 mg/kg; in experiment [7], above 50 mg/kg; in [2] it was above 100 mg/kg.

Regarding `Cc1nnc2n1-c1ccc(Cl)cc1C(N1CCOCC1)=NC2`, the median effective dose (ED50) in [5] was 80 mg/kg; in experiment [8], 71 mg/kg; in experiment [2], above 100 mg/kg.

As for `Cc1nnc2n1-c1ccc(Cl)cc1CN=C2N1CCCCCC1`, the ED50 in [5] and in [2] was above 100 mg/kg throughout.

As to `Cc1nnc2n1-c1ccc(Cl)cc1C(N1CCN(CCO)CC1)=NC2`, the ED50 in experiment [5], in experiment [8] and in experiment [2] was above 100 mg/kg in each case.

With `Cc1nnc2n1-c1ccc(Cl)cc1C(c1ccccc1)=NC2` [ALPRAZOLAM], the median effective dose (ED50) was 0.2 mg/kg in experiment [3]; 0.08 mg/kg in experiment [4]; 0.02 mg/kg in [5]; 0.1 mg/kg in experiment [6]; 0.2 mg/kg in experiment [7]; 0.02 mg/kg in experiment [8]. Besides, in experiment [2], the ED50 is 0.6 mg/kg.

In the case of `CN1C(=O)CN=C(c2ccccc2)c2cc(Cl)ccc21` [DIAZEPAM], the 50% effective dose (ED50) in experiment [3] amounted to 0.2 mg/kg; in [4], 0.035 mg/kg; in experiment [5], 0.28 mg/kg; in [6], 0.1 mg/kg; in experiment [7], 2.6 mg/kg; in experiment [8], 0.28 mg/kg. This molecule came in with an ED50 in [2] of 7 mg/kg.

The term ED50 denotes the dose at which the effect has come halfway, by size or by number of responders.
